Variants at the floor of the assay were thinned out.
B1: tRNA (parent)
chain: GUUCCGUUGGCGUAAUGGUAACGCGUCUCCCUCCUAAGGAGAAGACUGCGGGUUCGAGUCCCGUACGGAACG

Variants of: B1
Assay: yeast fitness relative to wild type (ratio to wild type); higher = fitter; tRNA-Arg(CCU), competitive growth, 37 C, YPD
Procedure, shortened: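 The tRNA-Arg(CCU) gene variants were made by chemical synthesis with a 3% per-site mutation rate at 69 sites and inserted at the native genomic locus of Saccharomyces cerevisiae. After pooling, the strains were competed in YPD at 37°C for 24 hours in six parallel replicates. Gene amplicons from the start population and each end population were read by 100-nucleotide paired-end sequencing, and Darwinian fitness relative to wild type was taken from genotype frequency changes. Genotypes needed ≥ 100 starting reads, and estimates < 0.5 were set to 0.5.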

Variant | yeast fitness
GUUCCGUUGGCGUAAUGGUAACGCGUCUCCUUCGUAAGGAGAAGACUGCGGGUUCGAGUCCCGUACAGAACG [C31U C34G G67A] | 0.539
GUUCCGUUGGCGUAAUGGUAACGCGUCUCCUUCCUAAGGGGAAGACUACGGGUUCGAGUCCCGUACGGAUCG [C31U A40G G48A A70U] | 0.533
GUUCCGUUGGCGUAAUGGUAACGCGUCUCCUUCGUAAGGAGAAGACUGUGGAUUCGAGUCCCGUACGGUACG [C31U C34G C49U G52A A69U] | ≤ 0.5
GUUCCGUUGGCGUAAUGGUAACGCGUCUCCUUCCUAAGGAGGAGACUGCGGGUUCGAAUCCCGUACGGAACG [C31U A42G G58A] | 0.716
GUUCCGUUGGCGUAAUGGUAACGCGUCUCCUUCCUAAGGAGAAGAAUGCGGGUUCGACUCCCGUACGGUACG [C31U C46A G58C A69U] | 0.543
GUUCCGUUGGCGUAAUGGUAACGCGUCUCCUUCCUAAGGUGAAGUCUGCGGGUUCGAGUCCCGUACGGAACG [C31U A40U A45U] | 0.618
GUUCCGUUGGCGUAAUGGUAACGCGUCUCCUUCCUAAGGAGCAGACGGCGGCUUCGUGUCCCGUACGGAACG [C31U A42C U47G G52C A57U] | ≤ 0.5
GUUCCGUUGGCGUAAUGGUAACGCGUCUCCUUCCUAAGGAGAAGACUGUGGGUUCGAGUCCCGAACGGAACG [C31U C49U U64A] | 0.685
GUUCCGUUGGCGUAAUGGUAACGCGUCUCCUUCCUAUGGAGAAGACUGCGGGUUCGAGUCCCGUACGGAUCG [C31U A37U A70U] | 0.558
GUUCCGUUGGCGUAAUGGUAACGCGUCUCCGGCCUAUGGAGAAGACUGCGGGUUCGAGUCCCGUUCGGAACG [C31G U32G A37U A65U] | ≤ 0.5
GUUCCGUUGGCGUAAUGGUAACGCGUCUCCUUCCUCAGGAGAAGACUGCGGGCUCGAGUCCCGUACGGAACG [C31U A36C U53C] | 0.569
GUUCCGUUGGCGUAAUGGUAACGCGUCUCCUUCCUAAGGGGAAGACUCCGGGUUCGAGUCCCGUACGGAACG [C31U A40G G48C] | 0.559
GUUCCGUUGGCGUAAUGGUAACGCGUCUCCUUCCUAAGGAGUAGACUGCGGGUUCGAGUCCAGUACGGAACG [C31U A42U C62A] | 0.615
GUUCCGUUGGCGUAAUGGUAACGCGUCUCCUUUGUAAGGCGAAGACUGCGGGUUCGAGUCCCAUACGGAACG [C31U C33U C34G A40C G63A] | ≤ 0.5
GUUCCGUUGGCGUAAUGGUAACGCGUCUCCUUCCUAAGGAGAAGACUGCGGGUUGGAGUCCCGUACGGACCG [C31U C55G A70C] | 0.535
GUUCCGUUGGCGUAAUGGUAACGCGUCUCCUUCCUAGGGAGAAGACUGCGGGUUCGAGUCCCGUACGCAACG [C31U A37G G68C] | ≤ 0.5
GUUCCGUUGGCGUAAUGGUAACGCGUCUCCUUCCUAAGGAGAAGACUGCGGGUUCGCGUCCCGUAUGGAACG [C31U A57C C66U] | 0.663
GUUCCGUUGGCGUAAUGGUAACGCGUCUCCGUCCCAAGGAGAAGACUGCGGGUUCGAGUCCCGUACGGAACG [C31G U35C] | 0.823
GUUCCGUUGGCGUAAUGGUAACGCGUCUCCUUCCUAAGGAGAAGACUGCGGGUUCGAGUCCCGUACGGAUCG [C31U A70U] | 1.04

Variant | yeast fitness
GUUCCGUUGGCGUAAUGGUAACGCGUCUCCGCCCUAAGGAGAAGACUGCGGGUUCGAGUCCCGUACGGAACG [C31G U32C] | 0.754
GUUCCGUUGGCGUAAUGGUAACGCGUCUCCGUCCUAAGGAGAAGACCGCGGGUUCGAGUCCCGUACGGAACG [C31G U47C] | 0.952
GUUCCGUUGGCGUAAUGGUAACGCGUCUCCGUCCUAAGGAGAAGACGGCGGGUUCGAGUCCCGUACGGAACG [C31G U47G] | 0.667
GUUCCGUUGGCGUAAUGGUAACGCGUCUCCUUCCUAAGGAGCAGACUGCGGGUUCGAGUCCCGUACGGAACG [C31U A42C] | 1.17
GUUCCGUUGGCGUAAUGGUAACGCGUCUCCUUCGUAAGGAGAAGACUGUGGAUUCGAGUCCCGUACGGAACG [C31U C34G C49U G52A] | 0.725
GUUCCGUUGGCGUAAUGGUAACGCGUCUCCUUCCUAAGGAGAAGCCUGCGGGUUCGAGUCCCGUACGGAACG [C31U A45C] | 1.25
GUUCCGUUGGCGUAAUGGUAACGCGUCUCCUUCCUAAGGAGAAGUCUGCGGGUUCGAGUCCCGUACGGAACG [C31U A45U] | 1.12
GUUCCGUUGGCGUAAUGGUAACGCGUCUCCUUGCUAAGGAGAAGACUGCCGGUUCGAGUCCCGUACGGAACG [C31U C33G G50C] | 0.508
GUUCCGUUGGCGUAAUGGUAACGCGUCUCCGUCCUAAGGAGAAGACUGCGGGUCGGAGUCCCGCACGGAACG [C31G U54C C55G U64C] | ≤ 0.5
GUUCCGUUGGCGUAAUGGUAACGCGUCUCCGUCCUAAGGAGAAGACUGCGGGUUCGAGACCCGUUAGGAACG [C31G U59A A65U C66A] | ≤ 0.5
GUUCCGUUGGCGUAAUGGUAACGCGUCUCCUUCCUAUGGAGAAGACUGCGGGUUCGAGUCCCGUACGGUACG [C31U A37U A69U] | 0.677
GUUCCGUUGGCGUAAUGGUAACGCGUCUCCUUACUAAGGAGAUGACUACGGGAUCGAGUCCCGUACGGAACG [C31U C33A A43U G48A U53A] | ≤ 0.5
GUUCCGUUGGCGUAAUGGUAACGCGUCUCCUUCUUAAGGAGAAGACUGCAGAUUCGGGUCCCGUACCGAACG [C31U C34U G50A G52A A57G G67C] | ≤ 0.5
GUUCCGUUGGCGUAAUGGUAACGCGUCUCCGUCCUAAGGAGAAGACUGCGGGCGCGAGUCCCGUACGGAACG [C31G U53C U54G] | ≤ 0.5
GUUCCGUUGGCGUAAUGGUAACGCGUCUCCUUCCUAAGGAGAAGAAUGCGGGUUCGAGUCCCGUACGGACCG [C31U C46A A70C] | 0.771
GUUCCGUUGGCGUAAUGGUAACGCGUCUCCGUCCUAAGGAGAAGACUGCGGGUACGAGUCCCGUACGGAACG [C31G U54A] | 0.655
GUUCCGUUGGCGUAAUGGUAACGCGUCUCCUUCCUAAGGCGAAGACUGCGGGUUGGAGUCCCGUACGAUACG [C31U A40C C55G G68A A69U] | 0.581
GUUCCGUUGGCGUAAUGGUAACGCGUCUCCUUCCUAAGGAGAAGACUGAGGGUUCGAGUCCCGUACGGAACG [C31U C49A] | 0.783
